rRNA inh HTS: reduced GFP signal of wild-type E. coli, primary screen, bacterial rRNA inhibitor project, GFP/RFP fluorescence, OD600, single point | E. coli WT GFP vs humanized-ribosome RFP mutants, 24 h; stronger effect = lower value; DMSO median 0, no signal -100 | GFP signal change (wild-type ribosome), % (concentration not given with the values) | 1.6% of 350,000 active;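 active = significant combined selectivity score with lowered wild-type GFP, culture density cut under 30%, mutant RFP and density less affected; inactive = any of these conditions unmet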
SKN-1 block: suppressors of acrylamide-induced Pgst-4::GFP reporter in worms, primary screen, SKN-1 inhibitor project, whole organism, uHTS, GFP/RFP fluorescence ratio, strain VP596; inhibition, % at 21.8 µM; AID 624304, 2012; C. elegans VP596 Pgst-4::GFP/RFP ratio, 24 h; 0.49% of 360,000 active;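 active = interference check ratio from 0.5 to 1.5 plus GFP to RFP signal ratio inhibition reaching or exceeding a fixed threshold, cut at about 30% in these data, passing the limit was not always enough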
Cneo AK release: Cryptococcus neoformans cell lysis inducers, primary screen, AK release luminescence, single concentration; C. neoformans lysis, adenylate kinase release luminescence, 4 h; normalised: neutral wells 0, clomiphene wells 100; lysis activity, % at 15 µM; 0.2% of 360,000 active; AID 651654, 2012;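 active = mean lysis activity across replicates of at least 80%, whatever share of replicates individually reach that level; inactive = mean lysis activity below 80%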
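Schedule: static 4 h at 37 °C with compound, 1 h detection; system: C. neoformans cells; benchmarks: Clomiphene as positive control; buffer or medium: fresh YPD medium; measure: luminescence rise reflecting yeast cell lysis; measured by: luminescent adenylate kinase detection reagent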
DAGLB inh: DAGLB lipase inhibitors, primary screen, biochemical, fluorescence, HTS. Diacylglycerol lipase-beta (Homo sapiens), Q8NCG7. HEK293T DAGLB membrane lysate, EnzChek fluorogenic substrate. inhibition, % at 5.17 µM. 0.059% of 340,000 active. AID 504411, 2011; in the data active = inhibition above about 34%;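 also: 0% = enzyme with vehicle and 100% = wells lacking enzyme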
Target sequence (Q8NCG7 whole entry, looked up): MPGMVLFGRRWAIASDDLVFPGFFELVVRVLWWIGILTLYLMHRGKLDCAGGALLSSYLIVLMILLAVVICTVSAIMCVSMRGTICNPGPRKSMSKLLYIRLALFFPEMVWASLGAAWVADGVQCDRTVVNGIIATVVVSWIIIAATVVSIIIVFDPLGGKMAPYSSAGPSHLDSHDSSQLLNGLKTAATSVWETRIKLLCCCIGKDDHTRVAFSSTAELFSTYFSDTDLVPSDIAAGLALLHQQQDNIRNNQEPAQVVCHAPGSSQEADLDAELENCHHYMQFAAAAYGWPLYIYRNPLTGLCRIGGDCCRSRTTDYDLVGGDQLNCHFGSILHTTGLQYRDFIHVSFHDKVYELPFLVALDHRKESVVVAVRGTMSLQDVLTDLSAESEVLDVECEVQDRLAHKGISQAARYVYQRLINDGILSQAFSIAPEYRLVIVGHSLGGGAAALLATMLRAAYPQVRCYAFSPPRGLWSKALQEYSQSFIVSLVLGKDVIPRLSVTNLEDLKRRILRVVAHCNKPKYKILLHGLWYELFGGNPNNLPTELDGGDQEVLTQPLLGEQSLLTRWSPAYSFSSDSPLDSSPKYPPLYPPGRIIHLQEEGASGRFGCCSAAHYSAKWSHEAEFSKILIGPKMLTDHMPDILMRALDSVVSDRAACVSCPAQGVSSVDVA
MT1-MMP act inh: blockers of MT1-MMP proenzyme processing, primary screen, HT1080 RFP-PRO-GFP cells, GFP/RFP fluorescence | 0.061% of 360,000 active | GFP/RFP ratio fluorescence, overnight; percent of plate control window, DMSO zero | GFP/RFP ratio change, % at 20 µM | AID 651647, 2012;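 active = GFP/RFP ratio change of at least 30% with cell ATP level not reduced by more than half and red fluorescence within 50% of control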
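Material – HT1080 RFP-PRO-GFP cells · Control set – DMSO wells and RFP-L50D-GFP cells · Incubation – overnight cell settling, then overnight compound exposure, 37 °C, 5% CO2 · Compound dosing – single-point 20 µM compound, 1% DMSO · Read-out – GFP/RFP fluorescence ratio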
iPSC survival up: enhancers of single-cell hiPSC survival, primary screen, ATPlite luminescence. 100% = ROCK inhibitor wells, 0% = DMSO. survival enhancement, % at 20 µM. 0.044% of 360,000 active. AID 602274, 2012; in the data active = survival enhancement above about 18%;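 also: cells exposed to compounds for 16 hours before the ATP read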
An asterisk follows results filed as active; . = not tested or not shown. Hits are enriched below; roughly 1.8% of the tested compounds scored in any of these assays.

SMILES	rRNA inh HTS	SKN-1 block	Cneo AK release	DAGLB inh	MT1-MMP act inh	iPSC survival up
CCCNC(=O)[C@@H]1N[C@@H]2c3ccc(-c4cccc(F)c4)c(=O)n3C[C@@H]2[C@H]1CO	0	.	.	.	.	.
COC(=O)C1=C(N)Oc2cc(C)n(CC3CCCO3)c(=O)c2C1c1ccc(Cl)c(Cl)c1 (stereo not drawn)	.	33*	-2	-3	3	1
CC(C)NC(=O)Nc1ccc2c(c1)C(=O)N([C@@H](C)CO)C[C@@H](C)[C@H](CN(C)C(=O)Cc1ccccc1)OCCCC[C@@H](C)O2	0	.	95*	.	.	.
O=C(NCCc1csc(-c2cccnc2)n1)c1ccccc1	1	-3	2	-1	2	0
CCC1CCCCN1S(=O)(=O)c1ccc(NC(=O)c2nc(S(C)(=O)=O)ncc2Cl)cc1 (stereo not drawn)	-29*	-30	-1	1	-3	7
COc1ccc(/C=N\NC(=O)c2ccc(-c3ccccc3)cc2)cc1COC(C)=O	-25*	7	-1	0	2	2
CC[n+]1c(/C=C/N(C)c2ccccc2)oc2ccccc21	-19*	-8	-3	-1	-28	0
COc1ccc(/C=N/Nc2nc(NCc3ccco3)nc(Nc3ccc(OC)cc3)n2)cc1	-6	5	1	4	-4	4
Cc1ccc([C@@H]2CC=C(C(=O)O)[C@H](c3ccc(F)cc3)N2S(=O)(=O)c2ccc(C)cc2)cc1	-9	4	3	8	-6	1
CCOC(=O)C1CSCCS(=O)(=O)N1Cc1cc(F)ccc1Br (stereo not drawn)	-34*	.	.	.	.	.
COc1ccc(/C=C2\SC(=S)N(C(C(=O)O)c3ccccc3)C2=O)c(OC)c1 (stereo not drawn)	-47	6	-1	17	0	0
COc1ccccc1N(CC(=O)NCCSCc1ccccc1)S(=O)(=O)c1ccc(C)cc1	2	8	4	-1	-12	0
O=C(Nc1nccs1)c1ccc2ccccc2c1	-20	44*	-9	-1	4	-1
COC(=O)[C@H]1[C@H](CO)[C@H]2Cn3c(ccc(C4=CCCCC4)c3=O)[C@H]2N1C(=O)C1CCC1	-2	.	-1	.	.	.
CCCNC(=O)Nc1ccc2c(c1)OC[C@H](C)N(Cc1ccc(-c3ccccn3)cc1)C[C@H](C)[C@H](OC)CN(C)C2=O	-1	.	0	.	.	.
CC1=CC2=NC(=O)/C(=C/c3cccn3Cc3ccccc3)C(=N)N2O1	-35*	-11	-10	1	-1	0
O=C1CC(c2ccc(O)cc2)Oc2ccccc21 (stereo not drawn)	-16	22	-3	-3	6	1
CCOc1ccc(-n2c(=S)sc3c(=O)[nH]c(SCC(=O)N4CCC(C)CC4)nc32)cc1	-25*	-1	0	6	-5	1
O=C(/C=C/Nc1ccc(Br)cc1F)c1ccccc1	-7	50*	.	-6	-3	-4
Cc1ccc2cc3cc(C(=O)N4CC(C)CC(C)C4)oc3nc2c1 (stereo not drawn)	.	39*	-1	-10	3	-2
Cc1c(Cl)cccc1NC(=O)CC1NCCNC1=O (stereo not drawn)	.	38*	1	-3	-3	-1
C[C@@H]1CCCCO[C@@H](CN(C)S(=O)(=O)c2cccs2)[C@H](C)CN([C@@H](C)CO)C(=O)c2cc(NC(=O)CCC(F)(F)F)ccc2O1	-3	.	98*	.	.	.
Cc1ccc(C(=O)Nc2ccccc2C(=O)O)cc1S(=O)(=O)Nc1ccc(Br)cc1	-36*	2	.	9	2	0
COc1ccc(C(=O)Nc2ccncc2)c(OC)c1	-6	5	.	3	-2	4
O=C(C[C@H]1CC[C@H]2[C@@H](COC[C@@H](O)CN2S(=O)(=O)c2cccc(F)c2)O1)NCc1ccc2c(c1)OCO2	3	.	4	.	.	.
SMILES	rRNA inh HTS	SKN-1 block	Cneo AK release	DAGLB inh	MT1-MMP act inh	iPSC survival up
COc1ccc(NC(=O)Nc2cccc([N+](=O)[O-])c2)cc1Cl	-43	0	-7	-2	3	-1
COC(=O)c1ccc(C(=O)OC)c(NC(=O)CSc2cccc[n+]2[O-])c1	.	0	-1	-3	-1	22*
O=C(Nc1nc2ccc(F)cc2s1)C1=COCCO1	-20*	11	-7	0	3	-1
O=C(/C=C/Nc1ccc(F)cc1)c1cccs1	.	25	-4	0	3	-5
C[C@H]1CN([C@@H](C)CO)C(=O)Cc2cc(NC(=O)Nc3ccccc3)ccc2O[C@@H]1CN(C)C(=O)Nc1ccc2c(c1)OCO2	2	.	101*	.	.	.
O=C(NC(=S)N1CCCc2ccccc21)c1ccco1	-3	1	.	0	4	0
COc1cc(OC)c(C(=O)NCC(c2cccs2)N(C)C)cc1OC (stereo not drawn)	.	2	.	1	-1	-1
COc1ccc(S(=O)(=O)N[C@H]2C=C[C@H](CC(=O)NCc3ccccc3F)O[C@H]2CO)cc1	-2	.	-4	.	.	.
C[C@@H]1CCCCO[C@@H](CN(C)Cc2ccc(C(=O)Nc3ccccc3N)cc2)[C@@H](C)CN([C@@H](C)CO)C(=O)c2cc(N(C)C)ccc2O1	4	.	.	.	.	.
C[C@H](CO)N1C[C@H](C)[C@@H](CN(C)C(=O)c2ccncc2)OCCCC[C@H](C)Oc2ccc(NC(=O)c3ccccc3)cc2C1=O	-2	.	19	.	.	.
CCCc1cc(=O)oc2c3c(cc(OCC(=O)NCC4CCC(C(=O)O)CC4)c12)OC(C)(C)CC3 (stereo not drawn)	-39*	3	0	0	16	-2
O=C(O)CC/C(=C\c1ccc(N2CCOCC2)c([N+](=O)[O-])c1)c1nc2ccccc2s1	-31	3	.	19	4	-1
O=C(C[C@@H]1CC[C@H]2[C@@H](COC[C@@H](O)CN2C(=O)Nc2ccc(Cl)cc2)O1)NCCc1ccncc1	-50	.	100*	.	.	.
CCCN(C)C[C@H]1OCCCC[C@H](C)Oc2ccc(NC(=O)c3ccccc3)cc2C(=O)N([C@@H](C)CO)C[C@H]1C	1	.	1	.	.	.
O=C(COC(=O)CCNS(=O)(=O)c1ccccc1)Nc1ccc(OC(F)F)cc1	-3	45*	-1	-1	-2	1
O=[N+]([O-])c1ccc(NC(=S)N2CCc3ccccc32)cc1	-19*	0	0	0	-1	0
COc1cccc(C(=O)Nc2ccc3c(c2)C(=O)N(C)[C@@H]2CC[C@H](CC(=O)NCc4ccccc4F)O[C@H]2CO3)c1	-5	.	-4	.	.	.
Cc1cc(C(=O)COc2ccc([N+](=O)[O-])cc2)c(C)n1C1CC1	9	-1	-2	-3	-1	0
